Assay [1] relates to Enterococcus faecalis. Briefly: Antibacterial activity against vancomycin-susceptible Enterococcus faecalis EF 12704 infected in New Zealand White rabbit assessed as log reduction of bacterial count in aortic valve vegetations at 10 mg/kg, administered through ear vein every 12 hrs for 4 days. In kind it is functional. The gist of the method:
(§1)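 New Zealand White rabbits were anesthetized and given left-ventricular catheters. Endocarditis was induced 24 h later with 10^8 CFU E. faecalis. From 24 h post-inoculation, drug was given via the marginal ear vein by computer-controlled pump, simulating human pharmacokinetics of 600 mg every 12 h (10 mg/kg/12 h). After 4 days, aortic vegetations were excised, weighed, homogenized in 0.5 ml saline and cultured quantitatively on agar for 24 h at 37°C.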

In assay [2] the test system is Enterococcus faecalis. Put plainly: Antibacterial activity against vancomycin-susceptible Enterococcus faecalis EF 12704 infected in New Zealand White rabbit assessed as reduction of bacterial count in aortic valve vegetations at 10 mg/kg, administered through ear vein every 12 hrs for 4 days (reference value: 8.56 +/- 0.74 CFU/g). The format is functional. An outline of the steps:
as §1

For assay [3], the system named is Enterococcus faecalis. Briefly: Antibacterial activity against vancomycin-susceptible Enterococcus faecalis EF 12704 assessed as log reduction in bacterial count at 12 mg/l after 24 hrs by time kill assay. In kind it is functional. The gist of the method:
(§2)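 Time-kill experiments used an inoculum of 5 × 10^6 CFU/ml, with bacterial counts followed over 24 h.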

Assay [4] deals with Enterococcus faecalis. Put plainly: Antibacterial activity against vancomycin-resistant Enterococcus faecalis EF NJ1 assessed as bactericidal activity at 25 mg/l after 24 hrs by time kill assay. The format is functional, organism-based. An outline of the steps:
as §2

Assay [5] concerns Enterococcus faecalis. Briefly: Antibacterial activity against vancomycin-susceptible Enterococcus faecalis EF 12704 infected in New Zealand White rabbit assessed as reduction of bacterial count in aortic valve vegetations administered through ear vein every 12 hrs for 4 days (reference value: 8.56 +/- 0.74 CFU/g). The format is functional.
Assay [6] has as its system Enterococcus faecalis. Briefly: Antibacterial activity against vancomycin-susceptible Enterococcus faecalis EF 12704 assessed as bactericidal activity at 25 mg/l after 24 hrs by time kill assay. In kind it is functional, organism-based. An outline of the steps: as §2
Assay [7] concerns Enterococcus faecalis. Briefly: Antibacterial activity against vancomycin-resistant Enterococcus faecalis EF NJ1 infected in New Zealand White rabbit assessed as reduction of bacterial count in aortic valve vegetations administered through ear vein every 12 hrs for 4 days (reference value: 8.60 +/- 0.54 CFU/g). The format is functional.
Assay [8] deals with Enterococcus faecalis. Briefly: Antibacterial activity against vancomycin-resistant Enterococcus faecalis EF NJ1 infected in New Zealand White rabbit assessed as log reduction of bacterial count in aortic valve vegetations at 10 mg/kg, administered through ear vein every 12 hrs for 4 days. The format is functional. An outline of the steps: as §1

Calls of active or inactive are those of the source. The calls are words filed in the database; no cut-off is given here.

Take `CC(=O)NC[C@H]1CN(c2ccc(N3CCOCC3)c(F)c2)C(=O)O1` [LINEZOLID]: the log10CFU/g is recorded as over 3 in assay [1] and 6.88 in assay [2]. Further, the log10CFU/ml in assay [3] is 1.

In the case of `CN[C@H](CC(C)C)C(=O)N[C@H]1C(=O)N[C@@H](CC(N)=O)C(=O)N[C@H]2C(=O)N[C@H]3C(=O)N[C@H](C(=O)N[C@H](C(=O)O)c4cc(O)cc(O)c4-c4cc3ccc4O)[C@H](O)c3ccc(c(Cl)c3)Oc3cc2cc(c3O[C@@H]2O[C@H](CO)[C@@H](O)[C@H](O)[C@H]2O[C@H]2C[C@](C)(N)[C@H](O)[C@H](C)O2)Oc2ccc(cc2Cl)[C@H]1O` [VANCOMYCIN], the result in assay [4] and in assay [6] was inactive. The log10CFU/g in assay [1] worked out at 2; in assay [5] it was 6.7; in assay [7], 8.01; in assay [8] it was 2.

The record behind these values is ChEMBL document CHEMBL1649273, “In vivo activity of a novel anti-methicillin-resistant Staphylococcus aureus cephalosporin, ceftaroline, against vancomycin-susceptible and -resistant Enterococcus faecalis strains in a rabbit endocarditis model: a comparative study with linezolid and vancomycin” (2009).
